The list is not random: actives were taken first. Their share in the collection is about 3.2%.
MLL AF4-AF9 inh: inhibitors of human MLL-AF4/AF9 interaction; inhibition, % at 10 µM; AlphaScreen, biotin-AF4 peptide binding to FLAG-AF9; 350,000 compounds, 0.47% hits;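 active = every replicate reaching a set inhibition limit, whatever the replicate mean, cut at about 25% in these data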;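 also: 0% = plate neutral control median and 100% = total signal loss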
Target sequence (P42568 whole entry, looked up): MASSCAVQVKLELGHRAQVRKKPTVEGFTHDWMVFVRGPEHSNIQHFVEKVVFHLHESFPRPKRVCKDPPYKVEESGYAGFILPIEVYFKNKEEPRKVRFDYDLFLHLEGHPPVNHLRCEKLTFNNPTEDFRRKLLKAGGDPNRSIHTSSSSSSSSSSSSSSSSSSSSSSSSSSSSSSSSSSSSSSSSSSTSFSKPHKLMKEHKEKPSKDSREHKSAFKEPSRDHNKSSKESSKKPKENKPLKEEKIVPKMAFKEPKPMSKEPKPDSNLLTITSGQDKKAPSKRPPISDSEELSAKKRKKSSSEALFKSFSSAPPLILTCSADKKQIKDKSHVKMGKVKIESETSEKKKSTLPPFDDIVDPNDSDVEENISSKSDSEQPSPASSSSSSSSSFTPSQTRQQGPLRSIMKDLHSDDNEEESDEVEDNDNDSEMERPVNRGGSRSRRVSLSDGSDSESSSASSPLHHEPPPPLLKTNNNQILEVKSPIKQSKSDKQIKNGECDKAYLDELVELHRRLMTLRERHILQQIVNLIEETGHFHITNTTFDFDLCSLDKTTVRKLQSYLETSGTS
S100A4 inh HTS: S100A4-myosin IIA interaction inhibition; S100A4/TAMRA-MyoIIA peptide fluorescence polarization; inhibition, % at 10.7 µM; 360,000 compounds, 0.14% hits; AID 652163;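 active = mean inhibition of at least 70% across replicates, with every replicate also reaching that level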
Target sequence (P26447 whole entry, looked up): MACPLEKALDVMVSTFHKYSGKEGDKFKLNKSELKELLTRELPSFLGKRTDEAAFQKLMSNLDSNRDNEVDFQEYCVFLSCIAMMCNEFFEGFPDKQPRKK
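Assay system: human S100A4 monomer with TAMRA-labelled myosin IIA peptide / Buffer or medium: Calcium-containing HEPES buffer, pH 7.2 / Reagent: TAMRA-labelled myosin IIA heavy-chain peptide probe, 5 nM / Compound: one dose per compound / Timing: polarization read 5 min after assay mix addition, stable 5–60 min / Benchmarks: neutral control DMSO, positive control TFP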
Cneo AK release: Cryptococcus neoformans lysis via adenylate kinase release; lysis activity, % at 15 µM; AID 651654; C. neoformans lysis, adenylate kinase release luminescence, 4 h; normalised: neutral wells 0, clomiphene wells 100; 360,000 compounds, 0.2% hits;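 active = mean lysis activity across replicates of at least 80%, whatever share of replicates individually reach that level; inactive = mean lysis activity below 80%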
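Schedule: static 4 h at 37 °C with compound, 1 h detection; system: C. neoformans cells; benchmarks: Clomiphene as positive control; buffer or medium: fresh YPD medium; measure: luminescence rise reflecting yeast cell lysis; measured by: luminescent adenylate kinase detection reagent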
Ecoli rRNA inh: selective bacterial rRNA inhibition in E. coli; E. coli WT GFP vs humanized-ribosome RFP mutants, fluorescence, 24 h; hits give low values; DMSO median 0, no signal -100; GFP signal change (wild-type ribosome), % (no concentration beside the values); 350,000 compounds, 1.6% hits; AID 720706;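 active = significant combined selectivity score with lowered wild-type GFP, culture density cut under 30%, mutant RFP and density less affected; inactive = any of these conditions unmet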
DENV2 CPE rescue: protects cells from dengue virus 2 cytopathic effect | DENV2-infected cells, cytopathic effect rescue, plate reader | CPE inhibition, % at 9.99 µM | 350,000 compounds, 1.7% hits; in the data active = CPE inhibition above about 20%, passing the limit was not always enough; tested in BHK-21 cells;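 also: 0% = median of neutral control wells and 100% = median of positive control wells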
PfHsp90 set2: reduces growth (ATP signal) of yeast expressing P. falciparum Hsp90; 310,000 compounds, 0.32% hits; AID 504621; inhibition, % at 9.4 µM; S. cerevisiae expressing PfHsp90, BacTiter-Glo ATP, 48 h; yeast lacking PDR1 and PDR3 efflux regulators;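 active = every replicate shows inhibition above about 80%, whatever the replicate mean, limit read from the data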;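 also: 0% = DMSO neutral controls and 100% = 20 µM radicicol positive controls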
* marks the source's active call; other numbers are inactive results; ? = inconclusive; . = no result shown.

SMILES	MLL AF4-AF9 inh	S100A4 inh HTS	Cneo AK release	Ecoli rRNA inh	DENV2 CPE rescue	PfHsp90 set2
COc1ccc(NC(=O)CN(c2cc(C)cc(C)c2)S(=O)(=O)c2c(C)n[nH]c2C)cc1	-7	2	-1	3	-2	-2
Cc1cc(NC(=S)N(Cc2ccc(Cl)cc2)Cc2ccc(C(=O)O)cc2)ccc1Cl	-3	2	-1	-58	-4	-40
CCC(=O)N1[C@@H]2c3ccc(-c4ccccc4)c(=O)n3C[C@@H]2[C@@H](CO)[C@@H]1C(=O)N(C)C	.	.	.	3	.	.
Oc1c(CNc2ccccc2)cc(COCc2ccccc2)c2cccnc12	68*	2	-1	-30	-11	-65
CCC(=O)N1CC2(C1)[C@@H](c1ccc(-c3ccccc3C)cc1)[C@@H](CO)N2C(=O)CC	-2	-50	.	-5	37*	.
CCOc1ccc(/C=N/NC(=O)c2ccc(F)cc2)cc1CN1CC2CC(C1)c1cccc(=O)n1C2 (stereo not drawn)	.	1	1	-9	20*	15
Cc1ccc2nc(N(CCCN(C)C)C(=O)c3ccc4c(c3)CCCC4)sc2c1	.	.	13	.	.	35
CCCCC(=O)NC(c1ccco1)c1cc(Cl)c2cccnc2c1O (stereo not drawn)	-2	1	.	-32	2	105*
C[C@@H]1CN([C@@H](C)CO)C(=O)c2cc(NC(=O)NC3CCCCC3)ccc2O[C@@H](C)CCCCO[C@@H]1CN(C)C(=O)Nc1ccc2c(c1)OCO2	.	.	-18	0	-11	.
O=C(Nc1cccc(O)c1)c1cccc(C(=O)Nc2cccc(O)c2)c1	-4	1	-5	-15	-3	-15
Nc1ccc(N2C(=O)c3ccccc3C2=O)c(Cl)c1	0	2	1	1	39*	14
O=C(CCN1C(=O)S/C(=C\C=C\c2ccccc2)C1=O)Nc1ccc(O)cc1	5	0	1	-25*	-9	-24
COc1cccc(Nc2nc(N)c([N+](=O)[O-])c(N3CCOCC3)n2)c1	6	-2	-1	-29*	0	19
O=C(/C=C/c1ccccc1)CC(O)(c1ccccc1)C(F)(F)C(F)F (stereo not drawn)	9	-3	0	-32*	2	-33
CCOC(=O)C1CCN(c2c([N+](=O)[O-])c(C(Cl)Cl)nn2-c2ccccc2)CC1	.	.	-1	.	.	-2
CCOc1ccc(Oc2nc(NCC(C)C)nc(OC)n2)nn1	-7	-2	2	11	36*	17
N#C[C@@H]1[C@H](c2ccccc2-c2ccccc2F)[C@H](CO)N1C(=O)C1CCC1	-1	10	.	-12	0	.
Cc1ccccc1NC(=O)C1CCN(S(=O)(=O)c2cccs2)CC1	0	5	1	1	-6	-5
COc1ccc(-c2csc3nc(-c4ccc(C)cc4)oc(=O)c23)cc1OC	3	-4	.	8	4	29
Cc1ccc(S(=O)(=O)N(C)C[C@@H]2Oc3ccc(NS(=O)(=O)c4ccc(Cl)cc4)cc3CC(=O)N([C@H](C)CO)C[C@H]2C)cc1	-1	3	2	-3	?	.
Cc1[nH]c2ccccc2c1CC(=O)Nc1ccc(N(C)c2cccnc2)c(-c2ccc(F)c(F)c2)c1	.	-5	.	-4	84*	.
COc1ccccc1NC(=O)c1ccc(C(=O)c2ccccc2)o1	-1	-2	-1	-32*	-1	.
COc1ccc(-c2cn(-c3ccc(Cl)cc3)c3[n+]2CCCCC3)cc1	-1	0	.	-35*	-5	0
CCC(=O)N1CCC2(CC1)CN(C(=O)CN1CCOCC1)[C@@H](CO)c1[nH]c3cc(OC)ccc3c12	2	-5	.	5	-2	.
C[C@@H]1CN([C@@H](C)CO)C(=O)c2cc(NC(=O)CCN3CCOCC3)ccc2O[C@H]1CN(C)S(=O)(=O)c1cn(C)cn1	-1	6	46	1	-13	.
SMILES	MLL AF4-AF9 inh	S100A4 inh HTS	Cneo AK release	Ecoli rRNA inh	DENV2 CPE rescue	PfHsp90 set2
O=C(Nc1ccc2c(c1)OCO2)N1[C@@H]2CNC[C@H]1C2c1ccc(-c2ccncc2)cc1 (stereo partly drawn)	6	-2	.	6	-3	.
CCn1cc(/C=C(\NC(=O)c2ccccc2OC)C(=O)NCCN2CCOCC2)c2ccccc21	2	-1	-1	-4	22*	.
CO[C@@H]1CN(C)C(=O)c2ccc(NC(=O)C3CCC3)cc2OC[C@@H](C)N(Cc2ccncc2)C[C@H]1C	-1	1	.	-3	0	.
O=C(N/N=C/c1cc2c(cc1Cl)OCO2)c1ccncc1	.	.	.	.	.	-24
COc1ccc2c3c(n(C)c2c1)[C@H](CO)N(CC1CC1)CC31CN(C(=O)Nc2ccccc2)C1	.	.	.	-3	23*	.
CO[C@@H]1CN(C)C(=O)c2cc(NS(C)(=O)=O)ccc2OC[C@H](C)N(CC2CCOCC2)C[C@H]1C	.	.	.	1	.	.
O=C(CCCCCCCC(=O)NNC(=O)Nc1ccccc1)NNC(=O)Nc1ccccc1	1	1	.	20	115*	-1
C[C@@H]1CCCCO[C@H](CN(C)S(C)(=O)=O)[C@@H](C)CN([C@@H](C)CO)C(=O)c2cc(NC(=O)C3CCCCC3)ccc2O1	0	-18	-1	-1	-2	.
Cc1noc(C)c1S(=O)(=O)N(C)C[C@@H]1Oc2ccc(NS(=O)(=O)c3ccc(Cl)cc3)cc2C(=O)N([C@@H](C)CO)C[C@@H]1C	1	0	-1	0	5	.
COc1ccc(NC(=O)COC(=O)c2c(C)noc2C)cc1Cl	3	6	0	-2	39*	.
CN(c1ccc(Cl)cc1)c1cc(=O)n(C)c2ccccc12	.	.	-5	.	.	-20
CCC(=O)N1CC[C@@H]2[C@H](CO)Nc3ccc(C#Cc4cccc(OC)c4)cc3[C@@H]21	.	.	-2	-3	.	.
CCOc1ccc(NC(=O)COn2nnc3ccc(S(=O)(=O)N4CCOCC4)cc32)cc1	2	1	.	-29*	-3	-16
Cc1ccccc1-c1ccc([C@@H]2[C@@H](CO)N3C(=O)CN(C(=O)Cc4ccccn4)C[C@H]23)cc1	-2	4	.	-3	-6	.
CC1CCN(C(C(=O)Nc2ccc3c(c2)OCO3)c2ccccc2)CC1 (stereo not drawn)	52*	-1	-4	-1	-2	0

Screening data deposited in PubChem BioAssay by Broad Institute.
